The values below come from ChEMBL document CHEMBL4354843, “Structure-Based Design of a Potent and Selective Covalent Inhibitor for SRC Kinase That Targets a P-Loop Cysteine” (J Med Chem, 2020).

The subject of assay [1] is Epidermal growth factor receptor (Homo sapiens), P00533 [UNDEFINED MUTATION]. In words: Binding affinity to human partial length EGFR L747-S752del/P753S mutant expressed in bacterial expression system assessed as residual binding level at 1 uM by Kinomescan method relative to control. An outline of the steps: (§1)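 KinomeScan active site-directed competition binding panel (468 kinases), compound tested at 1 μM. Result expressed as remaining kinase signal versus DMSO control (percent of control).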

Assay [2] has as its target Casein kinase II subunit alpha' (Homo sapiens) (UniProt P19784). In words: Binding affinity to wild-type human full length CSNK2A2 (M1 to R350 residues) expressed in mammalian expression system assessed as residual binding level at 1 uM by Kinomescan method relative to control. The gist of the method:
(§2)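 Active-site-directed KinomeScan competition binding panel covering 468 kinases, compound tested at 1 μM. Each readout is the kinase signal remaining with compound, expressed as a percentage of the DMSO control. […]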

Assay [3] deals with Activin receptor type-1-like (Homo sapiens) (UniProt P37023). The assay can be described thus: Binding affinity to wild-type human ACVRL1 (L164 to Q503 residues) expressed in bacterial expression system assessed as residual binding level at 1 uM by Kinomescan method relative to control. The gist of the method: as §2
Assay [4] deals with Ephrin type-B receptor 1 (Homo sapiens) (UniProt P54762). In words: Binding affinity to wild-type human partial length EPHB1 (P589 to T911 residues) expressed in bacterial expression system assessed as residual binding level at 1 uM by Kinomescan method relative to control.
Assay [5] relates to Leucine-rich repeat serine/threonine-protein kinase 2 (Homo sapiens), Q5S007 [G2019S]. In words: Binding affinity to human partial length LRRK2 G2019S mutant (H970 to E2527 residues) expressed in mammalian expression system assessed as residual binding level at 1 uM by Kinomescan method relative to control. An outline of the steps:
as §1

Assay [6] concerns Receptor-type tyrosine-protein kinase FLT3 (Homo sapiens), P36888 [D835V]. The assay can be described thus: Binding affinity to human partial length FLT3 D835V mutant (V592 to Y969 residues) expressed in bacterial expression system assessed as residual binding level at 1 uM by Kinomescan method relative to control. An outline of the steps:
as §1

Assay [7] concerns the target Aurora kinase A (Homo sapiens) (UniProt O14965). In words: Binding affinity to wild-type human partial length AURKA (E122 to K401 residues) expressed in mammalian expression system assessed as residual binding level at 1 uM by Kinomescan method relative to control.
For assay [8], the system named is Epidermal growth factor receptor (Homo sapiens), P00533 [L858R,T790M]. In words: Binding affinity to human partial length EGFR L858R/T790M double mutant (R669 to V1011 residues) expressed in mammalian expression system assessed as residual binding level at 1 uM by Kinomescan method relative to control. An outline of the steps: as §1
Assay [9] concerns Phosphatidylinositol 4,5-bisphosphate 3-kinase catalytic subunit alpha isoform (Homo sapiens), P42336 [Q546K]. In words: Binding affinity to human partial length PIK3CA Q546K mutant (R108 to N1068 residues) expressed in mammalian expression system assessed as residual binding level at 1 uM by Kinomescan method relative to control. The gist of the method:
as §1

Assay [10] addresses Dual specificity mitogen-activated protein kinase kinase 2 (Homo sapiens) (UniProt P36507). In words: Binding affinity to wild-type human full length MEK2 (M1 to V400 residues) expressed in mammalian expression system assessed as residual binding level at 1 uM by Kinomescan method relative to control. The gist of the method: (§3)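 KinomeScan, an active site-directed competition binding panel of 468 kinases. The test compound was at 1 μM. The readout is remaining kinase binding as a percentage of the DMSO control. Scores above 35% were treated as weak binding and not listed.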

The target of assay [11] is Serine/threonine-protein kinase PAK 2 (Homo sapiens) (UniProt Q13177). In words: Binding affinity to wild-type human partial length PAK2 (P151 to R525 residues) expressed in bacterial expression system assessed as residual binding level at 1 uM by Kinomescan method relative to control. The gist of the method:
(§4)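 Active-site-directed competition binding panel of 468 kinases (KinomeScan), compound at 1 μM. The read-out is kinase remaining bound, given as a percentage of the DMSO control. […]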

Assay [12] deals with Mast/stem cell growth factor receptor Kit (Homo sapiens), P10721 [UNDEFINED MUTATION]. The assay can be described thus: Binding affinity to human partial length KIT V559D/V654 double mutant (Y545 to D952 residues) expressed in bacterial expression system assessed as residual binding level at 1 uM by Kinomescan method relative to control. An outline of the steps:
as §1

Assay [13] addresses Serine/threonine-protein kinase 4 (Homo sapiens) (UniProt Q13043). In words: Binding affinity to wild-type human full length MST1 (M1 to F487 residues) expressed in bacterial expression system assessed as residual binding level at 1 uM by Kinomescan method relative to control. An outline of the steps:
as §3

Assay [14] addresses Serine/threonine-protein kinase BRSK1 (Homo sapiens) (UniProt Q8TDC3). In words: Binding affinity to wild-type human partial length BRSK1 (M1 to E754 residues) expressed in bacterial expression system assessed as residual binding level at 1 uM by Kinomescan method relative to control.
The target in assay [15] is Ribosomal protein S6 kinase alpha-5 (Homo sapiens) (UniProt O75582). The assay can be described thus: Binding affinity to wild-type human partial length N- terminal RPS6KA5 kinase domain 1 expressed in bacterial expression system assessed as residual binding level at 1 uM by Kinomescan method relative to control.
Assay [16] deals with Serine/threonine-protein kinase ULK2 (Homo sapiens) (UniProt Q8IYT8). In words: Binding affinity to wild-type human partial length ULK2 (M1 to S301 residues) expressed in mammalian expression system assessed as residual binding level at 1 uM by Kinomescan method relative to control.
The test system of assay [17] is Proto-oncogene tyrosine-protein kinase receptor Ret (Homo sapiens), P07949 [V804L]. The assay can be described thus: Binding affinity to human partial length RET V804L mutant (E713 to D1014 residues) expressed in bacterial expression system assessed as residual binding level at 1 uM by Kinomescan method relative to control. An outline of the steps:
as §1

The target in assay [18] is Dual specificity testis-specific protein kinase 1 (Homo sapiens) (UniProt Q15569). The assay can be described thus: Binding affinity to wild-type human full length TESK1 (R37 to S626 residues) expressed in bacterial expression system assessed as residual binding level at 1 uM by Kinomescan method relative to control.
Assay [19] has as its system Phosphatidylinositol 4,5-bisphosphate 3-kinase catalytic subunit alpha isoform (Homo sapiens), P42336 [H1047Y]. The assay can be described thus: Binding affinity to human partial length PIK3CA H1047Y mutant (R108 to N1068 residues) expressed in mammalian expression system assessed as residual binding level at 1 uM by Kinomescan method relative to control. An outline of the steps: as §1

Assay [20] has as its target Serine/threonine-protein kinase 10 (Homo sapiens) (UniProt O94804). In words: Binding affinity to wild-type human partial length LOK (E16 to V314 residues) expressed in bacterial expression system assessed as residual binding level at 1 uM by Kinomescan method relative to control. An outline of the steps: as §4
Assay [21] deals with Serine/threonine-protein kinase BRSK2 (Homo sapiens) (UniProt Q8IWQ3). In words: Binding affinity to wild-type human full length BRSK2 (M1 to L674 residues) expressed in bacterial expression system assessed as residual binding level at 1 uM by Kinomescan method relative to control. An outline of the steps:
as §2

Take `C=CC(=O)Nc1ccccc1Nc1nc(Nc2ccc(N3CCN(C)CC3)cc2)ncc1C(=O)Nc1c(C)cccc1Cl`: the Activity stood at 74% in assay [1]; 100% in [2]; 100% in assay [3]; 66% in [4]; 100% in assay [5]; 91% in [6]. Besides, the Activity was 100% in assay [7]; 100% in [8]; 100% in [9]; 93% in assay [10]; 97% in [11]; 100% in [12]. Further, the Activity in assay [13] amounted to 93%; in assay [14], 100%; in assay [15] it was 100%; in assay [16], 100%; in assay [17], 100%; in [18] it was 100%. The results for the Activity in assay [19], in [20] and in assay [21] were 100%, 96% and 100%, respectively.
